From ChEMBL document CHEMBL1125715, “Novel 5-HT3 antagonists. Indole oxadiazoles” (J Med Chem, 1991)

Molecular target: T1, Serotonin 3 (5-HT3) receptor (Rattus norvegicus, UniProt P35563+Q9JJ16)
T1 sequence (P35563 whole entry): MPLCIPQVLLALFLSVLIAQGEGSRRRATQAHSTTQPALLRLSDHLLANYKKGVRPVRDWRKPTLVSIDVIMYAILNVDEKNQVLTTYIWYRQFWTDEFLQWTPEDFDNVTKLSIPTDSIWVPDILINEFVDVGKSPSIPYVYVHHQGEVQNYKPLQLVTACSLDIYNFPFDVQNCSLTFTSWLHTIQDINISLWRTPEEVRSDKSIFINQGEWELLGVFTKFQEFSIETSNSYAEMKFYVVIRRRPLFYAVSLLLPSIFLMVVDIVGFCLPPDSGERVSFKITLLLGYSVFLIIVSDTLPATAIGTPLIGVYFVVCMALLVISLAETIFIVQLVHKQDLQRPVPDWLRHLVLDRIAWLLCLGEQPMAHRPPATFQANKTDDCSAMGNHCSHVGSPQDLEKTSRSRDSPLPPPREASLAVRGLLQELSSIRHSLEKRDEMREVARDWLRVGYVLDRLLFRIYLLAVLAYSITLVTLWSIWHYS
T1 sequence (Q9JJ16 whole entry): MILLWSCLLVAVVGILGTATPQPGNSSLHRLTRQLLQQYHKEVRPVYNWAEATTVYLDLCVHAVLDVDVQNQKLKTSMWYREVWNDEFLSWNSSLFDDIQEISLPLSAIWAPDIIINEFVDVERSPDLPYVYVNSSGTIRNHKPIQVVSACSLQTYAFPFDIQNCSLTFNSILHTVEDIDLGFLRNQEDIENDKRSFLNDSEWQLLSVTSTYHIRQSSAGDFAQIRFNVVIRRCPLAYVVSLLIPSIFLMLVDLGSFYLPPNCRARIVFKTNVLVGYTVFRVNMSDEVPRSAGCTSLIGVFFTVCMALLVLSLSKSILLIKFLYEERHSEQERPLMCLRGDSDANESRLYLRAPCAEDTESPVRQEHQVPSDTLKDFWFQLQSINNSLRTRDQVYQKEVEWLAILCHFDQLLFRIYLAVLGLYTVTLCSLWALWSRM
Experiment: Compound was evaluated for the displacement of [3H]-Q-ICS 205-930 binding to 5-hydroxytryptamine 3 receptor in rat brain membranes
Type: cell membranes
Method in brief: (§1)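 Rat cortical membranes from male Sprague-Dawley rats (250-300 g): sucrose homogenization, differential centrifugation, washed in 2.5 mM Hepes, made fresh on the day. About 400 µg protein incubated on ice (4 °C, 15 min) with 0.5-0.7 nM [3H]Q-ICS 205-930 in 10 mM Hepes pH 7.1 containing pargyline and ascorbate. Nonspecific binding defined with 10 µM MDL 72222.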
With `Cc1[nH]c2ccc(O)cc2c1CCN` the IC50 was 0.646 µM.
In the case of `CN1[C@@H]2CC[C@H]1C[C@@H](OC(=O)c1cc(Cl)cc(Cl)c1)C2` [BEMESETRON], the IC50 is reported as 0.0219 µM.

Molecular target: T1, Serotonin 3 (5-HT3) receptor
Experiment: Displacement of [3H]-Q-ICS 205-930 binding to 5-hydroxytryptamine 3 receptor recognition sites in rat brain membranes.
Type: cell membranes
Method in brief: as §1
For `C=CCn1cc(-c2noc(C3CN4CCC3CC4)n2)c2ccccc21` (centres undefined), the IC50 was 0.0219 µM.
With `c1ccc2[nH]c(-c3noc(C4CN5CCC4CC5)n3)cc2c1` (centres undefined) the IC50 was 0.692 µM.
Work on `Oc1cccc(-c2noc(C3CN4CCC3CC4)n2)c1` (centres undefined) yielded an IC50 of 0.0813 µM.
For `c1ccc2cc(-c3noc(C4CN5CCC4CC5)n3)ccc2c1` (centres undefined), the IC50 was 1.48 µM.
Molecule `Cn1cc(-c2noc(C3=CCCNC3)n2)c2ccccc21` has an IC50 of 0.468 µM.
`COc1ccccc1-c1noc(C2CN3CCC2CC3)n1` (centres undefined) showed an IC50 of 0.155 µM.
Molecule `Cn1cc(-c2noc(C3CN4CCC3C4)n2)c2ccccc21` (stereo in doubt; 12u) has an IC50 of 0.00759 µM.
Work on `CN1CC2CCC1C(c1nc(-c3cn(C)c4ccccc34)no1)C2` (stereo in doubt; 12z) yielded an IC50 of 0.0851 µM.
Work on `Cc1cccc2c(-c3noc(C4CN5CCC4CC5)n3)cn(C)c12` (centres undefined) yielded an IC50 of 0.0955 µM.
With `Cn1cc(-c2nsc(C3CC4CCN3C4)n2)c2ccccc21` (stereo in doubt; 26) the IC50 was 0.0141 µM.
Work on `Cn1cc(-c2nsc(C3CC4CCN3C4)n2)c2ccccc21` (stereo in doubt; 27) yielded an IC50 of 0.0204 µM.
Molecule `Cn1cc(-c2noc(C3CN4CCC3C4)n2)c2ccccc21` (stereo in doubt; 12v) has an IC50 of 0.00105 µM.
For `CN1CCCC(c2nc(-c3cn(C)c4ccccc34)no2)C1` (centres undefined), the IC50 was 0.0129 µM.
For `Cn1cc(-c2noc(C3CC4CCC3NC4)n2)c2ccccc21` (stereo in doubt; 12t), the IC50 was 0.0132 µM.
Work on `Cn1cc(-c2noc(C3CN4CCC3CC4)n2)c2cc(F)ccc21` (centres undefined) yielded an IC50 of 0.0457 µM.
`c1ccc(-c2noc(C3CN4CCC3CC4)n2)cc1` (centres undefined) gave an IC50 of 0.2 µM.
`CN1CC=C(c2nnc(-c3cn(C)c4ccccc34)o2)CC1` gave an IC50 of 0.501 µM.
Work on `Cn1cc(-c2nc(C3CN4CCC3CC4)no2)c2ccccc21` (centres undefined) yielded an IC50 of 0.0295 µM.
`COc1cccc(-c2noc(C3CN4CCC3CC4)n2)c1` (centres undefined) gave an IC50 of 0.0126 µM.
Work on `Cn1cc(-c2noc(C3CN4CCC3CC4)n2)c2ccccc21` (centres undefined) yielded an IC50 of 0.00138 µM.
Work on `CNCCc1nc(-c2cn(C)c3ccccc23)no1` yielded an IC50 of 0.0851 µM.
Molecule `CN1CC2CCC1C(c1nc(-c3cn(C)c4ccccc34)no1)C2` (stereo in doubt; 12y) has an IC50 of 0.224 µM.
In the case of `c1ccc2c(-c3noc(C4CN5CCC4CC5)n3)c[nH]c2c1` (centres undefined), the IC50 is reported as 0.00269 µM.
`c1ccc2c(-c3noc(C4CN5CCC4CC5)n3)cccc2c1` (centres undefined) gave an IC50 of 0.0631 µM.
`c1ccc2c(-c3noc(C4CN5CCC4CC5)n3)[nH]nc2c1` (centres undefined) showed an IC50 of 0.0178 µM.
For `Cn1cc(-c2noc(C3CC[N+](C)(C)CC3)n2)c2ccccc21`, the IC50 was 0.0355 µM.
`Cc1ccc2c(c1)c(-c1noc(C3CN4CCC3CC4)n1)cn2C` (centres undefined) showed an IC50 of 0.331 µM.
For `CNCc1nc(-c2cn(C)c3ccccc23)no1`, the IC50 was 1 µM.
`Cn1cc(-c2noc(CN)n2)c2ccccc21` gave an IC50 of 0.282 µM.
In the case of `Cn1cc(-c2noc(CC3CN4CCC3CC4)n2)c2ccccc21` (centres undefined), the IC50 is reported as 0.055 µM.
Work on `Cn1cc(-c2noc(C3CC4CCN3CC4)n2)c2ccccc21` (centres undefined) yielded an IC50 of 0.129 µM.
With `CN1C2CCC1CC(c1nc(-c3cn(C)c4ccccc34)no1)C2` (centres undefined) the IC50 was 0.191 µM.
Work on `Cn1cc(-c2noc(C3CC4CCC3NC4)n2)c2ccccc21` (stereo in doubt; 12s) yielded an IC50 of 0.0891 µM.
In the case of `Oc1ccc(-c2noc(C3CN4CCC3CC4)n2)cc1` (centres undefined), the IC50 is reported as 0.148 µM.
With `Cn1cc(-c2noc(CCN)n2)c2ccccc21` the IC50 was 0.0676 µM.
`CN(C)Cc1nc(-c2cn(C)c3ccccc23)no1` gave an IC50 of 0.166 µM.
In the case of `Cn1cc(-c2noc(C3CCC[N+](C)(C)C3)n2)c2ccccc21` (centres undefined), the IC50 is reported as 0.0347 µM.
Work on `CN(C)CCCc1nc(-c2cn(C)c3ccccc23)no1` yielded an IC50 of 0.191 µM.
With `CN1CCC(c2nc(-c3cn(C)c4ccccc34)no2)CC1` the IC50 was 0.0132 µM.
`CN1CCC=C(c2csc(-c3cn(C)c4ccccc34)n2)C1` showed an IC50 of 5.89 µM.
With `COc1ccc(-c2noc(C3CN4CCC3CC4)n2)cc1` (centres undefined) the IC50 was 1.58 µM.
Molecule `c1ccc2ncc(-c3noc(C4CN5CCC4CC5)n3)cc2c1` (centres undefined) has an IC50 of 1.51 µM.
With `Oc1ccccc1-c1noc(C2CN3CCC2CC3)n1` (centres undefined) the IC50 was 0.0417 µM.
`Cn1cc(-c2noc(CCN3CCCCC3)n2)c2ccccc21` showed an IC50 of 0.372 µM.
For `Cn1cc(-c2noc(C34CCN(CC3)CC4)n2)c2ccccc21`, the IC50 was 0.00427 µM.
Work on `Cn1c(-c2noc(C3CN4CCC3CC4)n2)cc2ccccc21` (centres undefined) yielded an IC50 of 0.676 µM.
`CN1CCC=C(c2nc(-c3cn(C)c4ccccc34)no2)C1` gave an IC50 of 0.209 µM.
For `CN(C)CCc1nc(-c2cn(C)c3ccccc23)no1`, the IC50 was 0.0138 µM.
Molecule `Cn1cc(-c2noc(C[N+](C)(C)C)n2)c2ccccc21` has an IC50 of 0.000708 µM.
With `c1cncc(-c2noc(C3CN4CCC3CC4)n2)c1` (centres undefined) the IC50 was 2.95 µM.

Test system: not listed separately
Experiment: pKa value of the compound
Type: physicochemical
`CN1CCC=C(c2nc(-c3cn(C)c4ccccc34)no2)C1` showed a pKa of 7.2.

Test system: not listed separately
Experiment: pKa value of the compound.
Type: physicochemical
`Cn1cc(-c2noc(C3=CCCNC3)n2)c2ccccc21` showed a pKa of 7.9.
`CNCCc1nc(-c2cn(C)c3ccccc23)no1` showed a pKa of 8.8.
With `CNCc1nc(-c2cn(C)c3ccccc23)no1` the pKa was 6.5.
Molecule `Cn1cc(-c2noc(CN)n2)c2ccccc21` has a pKa of 6.4.
With `CN(C)Cc1nc(-c2cn(C)c3ccccc23)no1` the pKa was 5.6.
In the case of `CN(C)CCc1nc(-c2cn(C)c3ccccc23)no1`, the pKa is reported as 7.7.
